The source of these data is ChEMBL document CHEMBL1681754, “Synthesis, structure, molecular docking, and structure-activity relationship analysis of enamines: 3-aryl-4-alkylaminofuran-2(5H)-ones as potential antibacterials” (Bioorg Med Chem, 2011).

Converted amounts (≈) assume the structure as drawn.

One assay has as its system Candida albicans. Nature of the assay: Antimicrobial activity against Candida albicans ATCC 10231 after 48 hrs by MTT assay. Format: functional. The following applies: ATCC 10231, 48 h. An outline of the steps: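 Antifungal MTT colorimetric microdilution in RPMI-1640 medium. Compounds serially diluted in sterile medium (50% v/v DMSO in PBS). Inoculum approx. 10⁵ cfu/mL, plates at 27 °C for 48 h. Then PBS with 2 mg/mL MTT added, 4–5 h at room temperature. After a further 12 h, OD read at 550 nm to give MIC₅₀.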
(In general: Formazan colour is commonly taken as a measure of viable cells.)

A further assay deals with Escherichia coli. Nature of the assay: Antimicrobial activity against Escherichia coli ATCC 35218 after 24 hrs by MTT assay. Format: functional. Conditions: ATCC 35218, 24 h. Summed up:
(§1)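 MTT colorimetric broth microdilution in LB medium. Compounds serially diluted in sterile medium (50% v/v DMSO in PBS). Inoculum approx. 10⁵ cfu/mL, 37 °C for 24 h. Then 50 µL PBS with 2 mg/mL MTT added per well, 4–5 h at room temperature. After a further 12 h at room temperature, OD read at 550 nm to give MIC₅₀.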

Another assay has as its system Bacillus subtilis. Nature of the assay: Antimicrobial activity against Bacillus subtilis ATCC 6633 after 24 hrs by MTT assay. Conditions: ATCC 6633, 24 h. Type of assay: functional. Summed up: as §1
Another assay has as its system Staphylococcus aureus. Nature of the assay: Antimicrobial activity against Staphylococcus aureus ATCC 25923 after 24 hrs by MTT assay. The following applies: ATCC 25923, 24 h. Format: functional. Summed up:
as §1

Assay [1] in a line: Inhibition of Staphylococcus aureus tyrosyl-tRNA synthetase by aminoacylation assay. An outline of the steps:
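S. aureus TyrRS overexpressed in E. coli and purified (~98% by SDS–PAGE). Enzyme (0.2 nM) preincubated with a range of inhibitor concentrations for 10 min at room temperature, then prewarmed mix added at 37 °C. TCA-precipitated charged tRNA counted by scintillation; IC₅₀ is the concentration halving activity.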

Another assay has as its system Streptococcus pneumoniae. In words: Antimicrobial activity against Streptococcus pneumoniae R6 by broth microdilution method. Format: functional.

For the compound `CN(C)C1=C(c2ccc(Br)cc2)C(=O)OC1`, the MIC50 in the assay with Candida albicans, in the assay with Escherichia coli (read-out: MIC50), in the assay on Bacillus subtilis and against Staphylococcus aureus was above 100 µg/mL in each case.
Take `COc1ccc(C2=C(N3CCOCC3)COC2=O)cc1OC`: the MIC50 in the assay with Candida albicans, in the assay with Escherichia coli (read-out: MIC50), in the assay with Bacillus subtilis and against Staphylococcus aureus was above 100 µg/mL throughout.
Regarding `O=C1OCC(N2CCNCC2)=C1c1cccc(Cl)c1`, the MIC50 with Candida albicans was above 100 µg/mL; with Escherichia coli (read-out: MIC50) it was above 100 µg/mL; in the assay on Bacillus subtilis it was above 100 µg/mL; against Staphylococcus aureus, 37.4 µg/mL (≈ 134 µM).
Take `O=C1OCC(NCCN2CCOCC2)=C1c1ccc(Br)cc1`: the concentration for half-maximal inhibition (IC50) in assay [1] was found to be 3.3 µM. Further, the MIC50 is 3.5 µg/mL (≈ 9.53 µM) in the assay with Candida albicans, above 100 µg/mL in the assay on Escherichia coli (read-out: MIC50), 24.7 µg/mL (≈ 67.3 µM) against Bacillus subtilis and 9.7 µg/mL (≈ 26.4 µM) against Staphylococcus aureus.
In turn, `O=C1OCC(NCc2ccccc2)=C1c1cccc(Cl)c1` displayed an IC50 in assay [1] of 8.9 µM. The MIC50 against Candida albicans was 83.9 µg/mL (≈ 280 µM); with Escherichia coli (read-out: MIC50), above 100 µg/mL; against Bacillus subtilis, above 100 µg/mL; in the assay with Staphylococcus aureus, 25.3 µg/mL (≈ 84.4 µM).
Regarding `CN(C)C1=C(c2cccc(Br)c2)C(=O)OC1`, the MIC50 against Candida albicans was above 100 µg/mL; in the assay with Escherichia coli (read-out: MIC50), above 100 µg/mL; in the assay with Bacillus subtilis, above 100 µg/mL; against Staphylococcus aureus, 61.4 µg/mL (≈ 218 µM).
In assay [1], `O=C1OCC(N2CCOCC2)=C1c1cccc(Cl)c1` showed an IC50 of 10.8 µM. For the same compound, the MIC50 in the assay with Candida albicans is 74.6 µg/mL (≈ 267 µM); with Escherichia coli (read-out: MIC50) it was above 100 µg/mL; in the assay on Bacillus subtilis, 93.1 µg/mL (≈ 333 µM); in the assay with Staphylococcus aureus, 25.7 µg/mL (≈ 91.9 µM).
`N[C@@H](Cc1ccc(O)cc1)C(=O)N[C@H](C(=O)O)[C@H]1[C@H](O)[C@](O)(CO)[C@@H](O)CN1O` gave an IC50 in assay [1] of 0.003 µM. The same compound displayed an MIC against Streptococcus pneumoniae above 64 µg/mL.
Compound `O=C1OCC(N2CCCCC2)=C1c1cccc(Cl)c1` came in with an IC50 in assay [1] of 2.8 µM. Moreover, the MIC50 in the assay with Candida albicans is 33.1 µg/mL (≈ 119 µM); in the assay with Escherichia coli (read-out: MIC50), above 100 µg/mL; with Bacillus subtilis, 41.6 µg/mL (≈ 150 µM); with Staphylococcus aureus, 7.5 µg/mL (≈ 27 µM).
Compound `O=C1OCC(NCCN2CCOCC2)=C1c1cccc(Cl)c1` registered an IC50 in assay [1] of 0.86 µM. Also, the MIC50 against Candida albicans is 21.3 µg/mL (≈ 66 µM); in the assay on Escherichia coli (read-out: MIC50), above 100 µg/mL; in the assay with Bacillus subtilis, 27.9 µg/mL (≈ 86.4 µM); against Staphylococcus aureus it was 3.2 µg/mL (≈ 9.91 µM).
Turning to `O=C1OCC(N2CCCC2)=C1c1ccc(Cl)cc1`, the MIC50 in the assay with Candida albicans was above 100 µg/mL; with Escherichia coli (read-out: MIC50), above 100 µg/mL; with Bacillus subtilis, above 100 µg/mL; in the assay with Staphylococcus aureus it was 88.4 µg/mL (≈ 335 µM).
For `CCCCNC1=C(c2ccc(Br)cc2)C(=O)OC1`, the MIC50 with Candida albicans, with Escherichia coli (read-out: MIC50), in the assay on Bacillus subtilis and against Staphylococcus aureus was above 100 µg/mL each time.
On to `O=C1OCC(N2CCOCC2)=C1c1ccc(Br)cc1`, for which the MIC50 against Candida albicans is 89.7 µg/mL (≈ 277 µM); in the assay with Escherichia coli (read-out: MIC50), above 100 µg/mL; against Bacillus subtilis, 91.8 µg/mL (≈ 283 µM); in the assay with Staphylococcus aureus, 42.6 µg/mL (≈ 131 µM).
As for `O=C1OCC(N2CCNCC2)=C1c1ccc(Br)cc1`, the MIC50 against Candida albicans was 77.4 µg/mL (≈ 239 µM); in the assay with Escherichia coli (read-out: MIC50), above 100 µg/mL; with Bacillus subtilis, 78.5 µg/mL (≈ 243 µM); in the assay with Staphylococcus aureus, 54.7 µg/mL (≈ 169 µM).
The compound `O=C1OCC(N2CCCCC2)=C1c1ccc(Br)cc1` yielded an IC50 in assay [1] of 7.7 µM. Also, the MIC50 against Candida albicans is 74.4 µg/mL (≈ 231 µM); in the assay on Escherichia coli (read-out: MIC50), above 100 µg/mL; against Bacillus subtilis, above 100 µg/mL; against Staphylococcus aureus, 21.8 µg/mL (≈ 67.7 µM).
With `O=C1OCC(N2CCCC2)=C1c1ccc(Br)cc1`, the MIC50 against Candida albicans was 49.8 µg/mL (≈ 162 µM); with Escherichia coli (read-out: MIC50), above 100 µg/mL; with Bacillus subtilis, 50 µg/mL (≈ 162 µM); in the assay with Staphylococcus aureus, 37.1 µg/mL (≈ 120 µM).
The corresponding values for `COc1ccc(C2=C(N3CCNCC3)COC2=O)cc1OC` are above 100 µg/mL, above 100 µg/mL, above 100 µg/mL and above 100 µg/mL.
The compound `O=C1OCC(NNc2ccc([N+](=O)[O-])cc2)=C1c1ccccc1` gave an IC50 in assay [1] of 0.24 µM. Moreover, the MIC50 is 13.1 µg/mL (≈ 42.1 µM) against Candida albicans, above 100 µg/mL with Escherichia coli (read-out: MIC50), 15.6 µg/mL (≈ 50.1 µM) with Bacillus subtilis and 0.85 µg/mL (≈ 2.73 µM) in the assay with Staphylococcus aureus.
Take `COc1ccc(C2=C(NCCN3CCOCC3)COC2=O)cc1OC`: the MIC50 with Candida albicans was above 100 µg/mL; with Escherichia coli (read-out: MIC50), above 100 µg/mL; in the assay on Bacillus subtilis it was above 100 µg/mL; against Staphylococcus aureus, 68.3 µg/mL (≈ 196 µM).
For `COc1ccc(C2=C(NCc3ccccc3)COC2=O)cc1OC`, the MIC50 against Candida albicans, in the assay on Escherichia coli (read-out: MIC50), with Bacillus subtilis and against Staphylococcus aureus was above 100 µg/mL throughout.
Regarding `CCCCNC1=C(c2cccc(Cl)c2)C(=O)OC1`, the MIC50 was 9.08 µg/mL (≈ 34.2 µM) against Candida albicans, above 100 µg/mL with Escherichia coli (read-out: MIC50), above 100 µg/mL with Bacillus subtilis and above 100 µg/mL with Staphylococcus aureus.
In assay [1], `O=C1OCC(NNc2ccc([N+](=O)[O-])cc2)=C1c1ccc(Br)cc1` showed an IC50 of 0.12 µM. For the same compound, the MIC50 was found to be 5.2 µg/mL (≈ 13.3 µM) against Candida albicans, 79.4 µg/mL (≈ 203 µM) in the assay with Escherichia coli (read-out: MIC50), 9.5 µg/mL (≈ 24.3 µM) against Bacillus subtilis and 0.42 µg/mL (≈ 1.08 µM) in the assay with Staphylococcus aureus.
On to `O=C1OCC(NCc2ccccc2)=C1c1ccc(Br)cc1`, for which the MIC50 with Candida albicans is above 100 µg/mL; in the assay on Escherichia coli (read-out: MIC50), above 100 µg/mL; against Bacillus subtilis, above 100 µg/mL; in the assay with Staphylococcus aureus it was 57.6 µg/mL (≈ 167 µM).
As for `COc1ccc(C2=C(N3CCCCC3)COC2=O)cc1OC`, the MIC50 in the assay with Candida albicans, in the assay with Escherichia coli (read-out: MIC50), against Bacillus subtilis and against Staphylococcus aureus was above 100 µg/mL in each case.
As for `COc1ccc(C2=C(N3CCCC3)COC2=O)cc1OC`, the MIC50 against Candida albicans, with Escherichia coli (read-out: MIC50), against Bacillus subtilis and against Staphylococcus aureus was above 100 µg/mL throughout.
`O=C1OCC(NC2CCCCC2)=C1c1ccc(Br)cc1` yielded a half-inhibitory concentration (IC50) in assay [1] of 14.5 µM. For the same compound, the MIC50 is 62.8 µg/mL (≈ 187 µM) in the assay with Candida albicans, above 100 µg/mL in the assay with Escherichia coli (read-out: MIC50), 86.7 µg/mL (≈ 258 µM) in the assay with Bacillus subtilis and 27.8 µg/mL (≈ 82.7 µM) in the assay with Staphylococcus aureus.
In the case of `CCCNC1=C(c2ccc(Br)cc2)C(=O)OC1`, the MIC50 is above 100 µg/mL with Candida albicans, above 100 µg/mL with Escherichia coli (read-out: MIC50), above 100 µg/mL in the assay with Bacillus subtilis and 87.2 µg/mL (≈ 294 µM) in the assay on Staphylococcus aureus.
As for `NC[C@H]1O[C@H](O[C@H]2[C@H](O)[C@@H](O[C@H]3O[C@H](CO)[C@@H](O)[C@H](N)[C@H]3O)[C@H](N)C[C@@H]2N)[C@H](O)[C@@H](O)[C@@H]1O` [KANAMYCIN], the figures for the MIC50 with Bacillus subtilis and against Staphylococcus aureus were 0.43 µg/mL (≈ 0.888 µM) and 1 µg/mL (≈ 2.06 µM), respectively.
For `CCCCNC1=C(c2ccc(OC)c(OC)c2)C(=O)OC1`, the MIC50 against Candida albicans, in the assay on Escherichia coli (read-out: MIC50), in the assay with Bacillus subtilis and in the assay with Staphylococcus aureus was above 100 µg/mL each time.
As to `CN1CCN(C2=C(c3cccc(Cl)c3)C(=O)OC2)CC1`, the MIC50 in the assay on Candida albicans was above 100 µg/mL; in the assay on Escherichia coli (read-out: MIC50) it was above 100 µg/mL; against Bacillus subtilis, above 100 µg/mL; in the assay with Staphylococcus aureus it was 65.2 µg/mL (≈ 223 µM).
In the case of `CCCNC1=C(c2cccc(Cl)c2)C(=O)OC1`, the MIC50 against Candida albicans was above 100 µg/mL; in the assay with Escherichia coli (read-out: MIC50) it was above 100 µg/mL; against Bacillus subtilis, above 100 µg/mL; against Staphylococcus aureus, 52.4 µg/mL (≈ 208 µM).
On to `COc1ccc(C2=C(NC3CCCCC3)COC2=O)cc1OC`, for which the MIC50 with Candida albicans, with Escherichia coli (read-out: MIC50), against Bacillus subtilis and in the assay on Staphylococcus aureus was above 100 µg/mL in each case.
For the compound `CC(=O)N1CCN(c2ccc(OCC3COC(Cn4ccnc4)(c4ccc(Cl)cc4Cl)O3)cc2)CC1` (stereo not given) [KETOCONAZOLE], the MIC50 in the assay with Candida albicans is 4.4 µg/mL (≈ 8.28 µM).
Compound `O=C1OCC(N2CCCC2)=C1c1cccc(Cl)c1` came in with an IC50 in assay [1] of 5.6 µM. The MIC50 against Candida albicans was 71.2 µg/mL (≈ 270 µM); with Escherichia coli (read-out: MIC50) it was above 100 µg/mL; with Bacillus subtilis, 87.4 µg/mL (≈ 331 µM); with Staphylococcus aureus it was 12.6 µg/mL (≈ 47.8 µM).
In the case of `CC1(C)S[C@@H]2[C@H](NC(=O)Cc3ccccc3)C(=O)N2[C@H]1C(=O)O` [PENICILLIN G], in the assay with Escherichia coli, the MIC50 is 2.5 µg/mL (≈ 7.48 µM).

In general, MIC50 refers to the lowest concentration that inhibits either 50% of growth or 50% of the strains tested, depending on the study. As usually defined, the IC50 is the concentration that gives 50% inhibition. A low value points to higher potency. By MIC is commonly meant the lowest concentration that inhibits growth of the organism. A low value points to inhibition by little substance.
